# hERG rescue = hERG (human) protection from proarrhythmic block; Q12809; CHO-hERG, FluxOR thallium flux, dofetilide IC70 present; activation (rescue from dofetilide block), less the hit threshold, % at 10 µM; 0.51% of 310,000 active;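 active means activation above the mean of controls blocked by dofetilide plus 5 SD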;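 further: thallium influx through hERG after potassium depolarization seen as dye fluorescence rise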
# Target sequence (Q12809 whole entry, looked up): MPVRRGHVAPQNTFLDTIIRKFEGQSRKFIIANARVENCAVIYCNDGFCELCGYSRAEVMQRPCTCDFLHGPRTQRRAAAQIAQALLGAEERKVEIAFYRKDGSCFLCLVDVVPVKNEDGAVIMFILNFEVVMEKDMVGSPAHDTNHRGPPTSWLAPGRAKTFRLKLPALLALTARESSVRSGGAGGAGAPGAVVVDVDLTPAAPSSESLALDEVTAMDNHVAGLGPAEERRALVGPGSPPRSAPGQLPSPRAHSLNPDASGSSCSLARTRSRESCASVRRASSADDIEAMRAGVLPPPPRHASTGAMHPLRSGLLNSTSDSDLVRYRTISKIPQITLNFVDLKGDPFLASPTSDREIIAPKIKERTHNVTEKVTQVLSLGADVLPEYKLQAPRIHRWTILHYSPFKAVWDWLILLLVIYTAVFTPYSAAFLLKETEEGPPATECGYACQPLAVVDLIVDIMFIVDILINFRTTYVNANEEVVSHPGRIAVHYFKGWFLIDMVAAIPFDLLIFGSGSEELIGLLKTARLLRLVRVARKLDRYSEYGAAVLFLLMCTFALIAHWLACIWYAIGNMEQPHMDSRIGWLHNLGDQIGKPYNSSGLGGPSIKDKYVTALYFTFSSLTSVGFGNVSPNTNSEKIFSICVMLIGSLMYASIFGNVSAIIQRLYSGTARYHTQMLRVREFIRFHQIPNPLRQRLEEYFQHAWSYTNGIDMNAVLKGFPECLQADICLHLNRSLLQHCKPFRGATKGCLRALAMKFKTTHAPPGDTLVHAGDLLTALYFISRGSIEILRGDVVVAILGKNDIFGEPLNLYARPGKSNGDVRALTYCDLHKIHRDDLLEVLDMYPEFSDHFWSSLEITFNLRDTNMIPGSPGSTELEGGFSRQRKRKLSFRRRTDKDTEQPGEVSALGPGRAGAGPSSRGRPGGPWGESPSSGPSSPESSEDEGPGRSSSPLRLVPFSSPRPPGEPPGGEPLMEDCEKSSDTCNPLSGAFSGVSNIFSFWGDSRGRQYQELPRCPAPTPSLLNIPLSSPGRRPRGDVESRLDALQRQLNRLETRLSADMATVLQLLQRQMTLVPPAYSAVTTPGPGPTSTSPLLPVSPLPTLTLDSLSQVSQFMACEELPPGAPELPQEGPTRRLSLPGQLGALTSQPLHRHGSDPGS
# KCNK9 block = inhibitors of human KCNK9 two-pore domain potassium channel; AID 488922; B-score at 10 µM; 1.2% of 310,000 active; HEK293 KCNK9, FluxOR thallium flux fluorescence; stronger effect = lower value;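 active means ratio B-score over 3 SD below the library mean, with starting fluorescence within 5 SD of its mean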;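 further: negative B-score means less thallium flux so channel inhibition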
# KCNK3 block = human KCNK3 channel inhibition, primary screen; O14649; CHO-KCNK3 thallium flux, FluxOR fluorescence; stronger effect = lower value; B-score at 10 µM; 0.84% of 340,000 active;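 active means B-score under library mean minus 4 SD, starting fluorescence ratio at most library mean plus 5 SD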;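 further: more negative B-score means stronger inhibition of thallium flux through KCNK3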
# KCNQ1 act = potentiators or activators of human KCNQ1 potassium channel; P51787; CHO-K1 KCNQ1, thallium flux FluxOR fluorescence; stronger effect = higher value; B-score at 10 µM; 0.35% of 310,000 active; AID 2648;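 active means fluorescence ratio B-score, a plate-corrected score, at least three library SD, with initial intensity B-score within 5 SD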
#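 Medium – assay buffer, equal DMSO in all wells · Material – CHO-K1 cell line with stable KCNQ1 potassium channel expression · Signal – kinetic FluxOR thallium fluorescence, 10-s 1-Hz baseline, 110-s post-stimulus read · Compound – single concentration per compound, DMSO matched to controls · Schedule – 37 °C overnight plating, 90-min dark dye load, 20-min compound pretreatment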
# Kir21 block = Kir2.1 (mouse) channel inhibition; HEK293-Kir2.1, FluxOR thallium flux fluorescence; stronger effect = lower value; 0.85% of 310,000 active; P35561; B-score at 10 µM;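 active means fluorescence ratio B-score at or below minus 3 SD of library scores, with starting-brightness B-score within 2 SD, cut at about -4.2 in these data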;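 further: channel flux triggered by added potassium and thallium sulfate stimulus; B-score of peak minus minimum fluorescence over baseline after thallium stimulus; more negative B-score means stronger Kir2.1 block with less thallium influx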
# KCNQ1 block = human KCNQ1 channel inhibition | CHO-K1 KCNQ1, FluxOR thallium flux fluorescence; stronger effect = higher value | B-score at 10 µM | 1.3% of 310,000 active | AID 2642;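 active means compounds whose thallium flux B-score, printed positive for inhibition, exceeds three library SD while starting fluorescence stays within three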;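 further: channel opened by potassium depolarization with thallium stimulus after 20 min compound exposure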
# Numbers stand for hits; 0 = inactive; - = no result shown. Sampled rows, rich in hits. Any-hit rate of the full collection: about 3.8%.
SMILES,hERG rescue,KCNK9 block,KCNK3 block,KCNQ1 act,Kir21 block,KCNQ1 block
Cc1nc2c(ccc3nc(NC(=O)Cc4cccc5ccccc45)sc32)s1,0,0,0,0,0,0
CC[n+]1ccccc1/C=C1\Sc2ccc(C)cc2N1C,0,0,0,0,0,7
Cc1noc(C)c1CSc1nc2[nH]ncc2c(=O)n1-c1ccccc1,0,0,0,0,0,0
CC(C)c1ccccc1NC(=O)CNCCOc1ccccc1F,0,0,0,0,0,6
CCOc1cc(N2CCOCC2)c(OCC)cc1NC(=O)CCC1CCCC1,6.9,0,0,0,0,0
COc1ccc(OC)c(C(=O)c2c(C)oc3cc([N+](=O)[O-])c(O)c([N+](=O)[O-])c23)c1,0,0,0,0,0,0
CCOC(=O)c1nc(C)sc1-c1ccnn1S(=O)(=O)c1cccc(Cl)c1,0,0,0,0,0,0
Cc1ccc(CNC(=O)CCS(=O)(=O)c2cccc3nsnc23)cc1,4.9,0,0,0,0,0
CS(=O)(=O)c1ccc(Cl)c(NC(=O)CSc2n[nH]c(N)n2)c1,0,0,0,0,0,0
CSc1ccccc1NC(=O)CN(C)C(=O)CNc1ccc(C(F)(F)F)cc1[N+](=O)[O-],-,-,0,-,-,-
COc1cccc(CN(C)CC2CCCN(CCc3ccccc3C)C2)c1 (stereo not drawn),0,0,0,0,-6.5,0
COc1ccc(S(=O)(=O)CCC(=O)N2c3ccccc3CC2C)cc1 (stereo not drawn),0,0,0,0,-4.6,0
Cc1ccc(-c2csc3ncn(CC(N)=O)c(=O)c23)cc1C,0,0,0,0,0,0
CCOc1cc(C)c(Cl)cc1S(=O)(=O)N1CCCC1,0,0,0,0,-5.5,0
CCn1c(-c2cc(-c3ccc(C)cc3)nc3ccccc23)n[nH]c1=S,0,0,0,0,0,0
CC(C)c1ccc(OCC(=O)NNC(=S)NC(=O)c2cccs2)c(Br)c1,0,0,0,30,0,0
CCN(CC)c1ccc2cc(-c3nc4ccccc4[nH]3)c(=O)oc2c1,0,0,0,0,0,27
OC[C@@H](O)C1OC2NC(=S)OC2C1O (stereo partly drawn),7.7,0,0,0,0,0
O=[N+]([O-])c1cc(S(=O)(=O)Nc2ccccc2)ccc1NCc1ccccc1,0,-6.6,0,0,0,0
Cc1ccc2cc(C#N)c(SCC(=O)Nc3ccc4sc(C)nc4c3)nc2c1,0,0,-,0,0,0
CN(C)CCOc1ccc2c(c1)Sc1ccccc1CC2=O,0,0,0,0,-5.2,0
COc1cccc(CNC(=O)CCS(=O)(=O)c2cccc3nsnc23)c1,0,0,0,0,0,0
CC(NC(=O)Cc1ccc(S(=O)(=O)N2CCCCC2)cc1)c1ccccc1 (stereo not drawn),-,-,0,-,-,-
O=C1OC(c2ccccc2)(c2cc(Br)ccc2O)c2ccccc21 (stereo not drawn),-,-,-9.8,-,-,-
O=[N+]([O-])c1cc(S(=O)(=O)Nc2ccccc2)ccc1NCc1cccnc1,0,0,0,0,0,0
SMILES,hERG rescue,KCNK9 block,KCNK3 block,KCNQ1 act,Kir21 block,KCNQ1 block
COc1ccc(OC)c(S(=O)(=O)NCc2ccccc2)c1,0,0,0,0,0,0
O=C(CN1CCOCC1)Nc1ccc(Cl)c(Cl)c1,5.9,0,0,0,0,0
CN(C)CC/C=C1/c2cc(F)ccc2CSc2ccc(F)cc21,0,0,0,0,0,0
CCn1nc(C)c(/C=N/NC(=S)Nc2ccc(Cl)cc2Cl)c1C,4.8,0,0,0,0,0
O=C(NC12CC3CC(CC(C3)C1)C2)N(Cc1ccccc1)Cc1ccncc1,0,0,0,0,0,6
Cc1ccc(CNC(=O)c2ccc(Cn3nc(C)c(Cl)c3C)o2)cc1,0,-7,0,0,-9,0
CCOc1ccc(Nc2ccc(S(=O)(=O)N3CCN(C)CC3)cc2[N+](=O)[O-])cc1OCC,-,-,0,-,-,-
CC1=NN(c2nc(-c3ccc(C)cc3)cs2)C(=O)C1N=Nc1ccccc1O (stereo not drawn),0,0,0,0,0,6
O=C(CN1C(=O)NC2(CCCCC2)C1=O)Nc1ccccc1N1CCCCC1,-,-,0,-,-,-
CCCC/C(O)=C1\C(=O)CCCC1=NCCc1c(C)[nH]c2ccccc12,0,0,0,0,-4.4,0
O=C(Oc1cccc(NC(=O)c2ccco2)c1)c1ccc(Br)c(S(=O)(=O)N2CCCCC2)c1,0,-7.79,0,0,0,0
Cc1ccc(CN2CCC(C(=O)Nc3ccc(Oc4cccnc4)cc3)CC2)cc1,0,0,0,0,-4.79,0
O=C(Oc1ccc(Br)cc1C(=S)N1CCOCC1)c1ccccc1,0,-8,0,0,0,0
COC(=O)c1ccc(CSc2nnc(NC(C)C)s2)o1,0,0,0,0,0,0
COc1ccc(CN2CCNC(=O)C2CC(=O)NCCc2cnccn2)cc1C (stereo not drawn),0,0,0,0,0,0
Cc1c(C)n(Cc2ccc(F)cc2)c2ccc(C(=O)NCCCN3CCOCC3)cc12,0,0,0,0,-4.82,0
S=C(Nc1ccccc1)Nc1ccc(OCc2ccc(Cl)cc2Cl)cc1,0,0,0,0,0,0
O=C(O)CNC(=O)CCn1nnc2ccccc2c1=O,0,0,0,0,0,0
O=S(=O)(NCCSc1ccc(Cl)cc1)c1ccc2c(c1)OCCO2,0,0,0,0,-5.4,0
CCOC(=O)C1=C(C)n2c(s/c(=C/c3cccc([N+](=O)[O-])c3)c2=O)=NC1c1ccc(O)c(OC)c1 (stereo not drawn),0,0,0,0,0,6
Cc1[nH]n(-c2ccccc2)c(=O)c1N=Nc1ccccc1,0,0,0,0,0,0
CCn1c(-c2cc(-c3ccc(OC(C)C)cc3)nc3ccccc23)n[nH]c1=S,0,0,0,0,0,6
COc1ccc(NC(=O)Cn2nnc(C(=O)NCc3ccco3)c2N)cc1,0,0,0,0,0,0
C=CCn1c(SC/C=C/c2ccccc2)nnc1-c1sc(N)nc1C,0,0,0,0,-5.7,0
Cc1occc1C(=O)Nc1cccc([N+](=O)[O-])c1,8.6,0,0,0,0,0
SMILES,hERG rescue,KCNK9 block,KCNK3 block,KCNQ1 act,Kir21 block,KCNQ1 block
O=C(Cc1cccs1)Nc1ccc(S(=O)(=O)N2CCCC2)cc1,0,0,0,0,0,0
CCn1c(CNc2ccccc2Cl)nnc1SCC(=O)OC1CCCCC1,0,0,0,0,-4.5,0
COc1ccc(S(=O)(=O)Nc2ccc(O)c3ccccc23)cc1,5.1,0,0,0,0,0
O=C(Nc1cccc([N+](=O)[O-])c1)c1ccc2ccccc2c1O,0,0,0,0,0,6
CCOC(=O)c1c(C)[nH]c(C(=O)COC(=O)[C@H](C)NC(=O)c2ccccc2Cl)c1C,0,0,0,0,0,0
O=C(c1ccco1)N1CCC(c2nc(-c3ccccc3Cl)no2)CC1,0,0,0,0,0,0
COc1cc(NC(=O)c2ccc(S(=O)(=O)N(C)c3ccccc3)cc2)cc(OC)c1,-,-,-9.08,-,-,-
COC(=O)c1ccc(COC(=O)c2ccc(C)c(S(=O)(=O)N3CCCCC3)c2)cc1,-,-,-9.2,-,-,-

# Screening results: PubChem, Johns Hopkins Ion Channel Center
